This passage reports Concentration, K and half-life results from ChEMBL document CHEMBL1124421, “A dihydropyridine carrier system for sustained delivery of 2',3'-dideoxynucleosides to the brain” (J Med Chem, 1989).

The species named for data set [1] is Mus musculus. The data set is described as follows: Distribution of compound in mice brain was measured after 3 hr. Conditions: in vivo.
For data set [2], the species on record is Mus musculus. Put plainly: Distribution of compound in mice liver was measured after 3 hr. The format is ADME, organism-based. Conditions: in vivo. The essentials: (§1)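 Female BDF/1 mice dosed by tail-vein injection at 25 mg/kg in 5% Tween 80 containing 5% ethanol; killed 1, 2, 3, 6 and 24 h later. Liver homogenized in 50% methanol and pyridinium salt quantified by C-18 reverse-phase HPLC (linear gradient 50–70% acetonitrile). Three mice per time point; values in µg/g wet tissue.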

For data set [3], the species on record is Mus musculus. Put plainly: Distribution of compound in mice brain was measured after 24 hr r. The following applies: in vivo.
Data set [4] is filed under the species Mus musculus. The data set is described as follows: Distribution of compound in mice liver was measured after 1 hr. Type of data set: ADME, organism-based. The following applies: in vivo. The essentials:
as §1

For data set [5], the species on record is Mus musculus. Put plainly: Distribution of compound in mice brain was measured after 1 hr. The following applies: in vivo.
The species entered for data set [6] is Mus musculus. The data set is described as follows: Distribution of compound in mice liver was measured after 2 hr. Conditions: in vivo. The format is ADME, organism-based. In short, it runs like this: as §1
The species entered for data set [7] is Mus musculus. The data set is described as follows: Distribution of compound in mice brain was measured after 2 hr. The following applies: in vivo.
The species named for data set [8] is Mus musculus. Put plainly: Distribution of compound in mice brain was measured after 6 hr. The following applies: in vivo.
Data set [9] is filed under the species Mus musculus. Put plainly: Distribution of compound in mice liver was measured after 24 hr; b=Undetected. Type of data set: ADME, organism-based. Conditions: in vivo. The essentials:
as §1

Data set [10] is filed under the species Mus musculus. The data set is described as follows: Distribution of compound in mice liver was measured after 6 hr. Conditions: in vivo. Type of data set: ADME, organism-based. The essentials:
as §1

A short description of data set [11]: In vitro oxidation of compound to its pyridinium salt (3) in presence of hydrogen peroxide. The format is ADME.
The species entered for data set [12] is Mus musculus. Put plainly: In vitro oxidation of compound to its pyridinium salt (3) in presence of mouse brain homogenate. Type of data set: ADME. The essentials:
(§2)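 Dihydropyridine ester at 5 × 10^-5 M kept at 37 °C in a UV cuvette. Media were human plasma diluted 1:1 with 50 mM phosphate buffer pH 7.4, mouse liver homogenate (20 mg/mL) or mouse brain homogenate (40 mg/mL) in the same buffer. Loss of the 360 nm dihydronicotinate absorbance was followed. Rate constant came from the slope of log disappearance.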

For data set [13], the species on record is Mus musculus. Put plainly: In vitro oxidation of compound to its pyridinium salt (3) in presence of mouse liver homogenate. Type of data set: ADME. In short, it runs like this: as §2
The species named for another data set is Homo sapiens. The data set is described as follows: In vitro oxidation of compound to its pyridinium salt (3) in presence of human plasma. Type of data set: ADME. In short, it runs like this: as §2
The nature of data set [14]: Half-life of compound in presence of mouse liver homogenate. The format is ADME. In short, it runs like this: as §2
Data set [15] can be described thus: Half-life of compound in presence of hydrogen peroxide. Type of data set: ADME.
Data set [16] in a line: Half-life of compound in presence of human plasma. Type of data set: ADME. In short, it runs like this: as §2
Data set [17] in a line: Half-life of compound in presence of mouse brain homogenate. The format is ADME. In short, it runs like this:
as §2

With `Cc1cn(C2C=CC(COC(=O)c3ccc[n+](C)c3)O2)c(=O)[nH]c1=O.[I-]` (stereo not drawn), the Concentration is given as 5.3 ug (g of wet tissue)-1 in the data set filed under Mus musculus [1]; 2 ug (g of wet tissue)-1 in the data set listed under Mus musculus [2]; 3 ug (g of wet tissue)-1 in the data set filed under Mus musculus [3]; 3.3 ug (g of wet tissue)-1 in the data set filed under Mus musculus [4]; 4.7 ug (g of wet tissue)-1 in the data set filed under Mus musculus [5]; 2.5 ug (g of wet tissue)-1 in the data set filed under Mus musculus [6]. The Concentration in the data set listed under Mus musculus [7] is reported as 4.9 ug (g of wet tissue)-1; in the data set filed under Mus musculus [8], 5.1 ug (g of wet tissue)-1; in the data set filed under Mus musculus [9], “Undetected”; in the data set listed under Mus musculus [10] it was 1.3 ug (g of wet tissue)-1.
In the case of `Cc1cn([C@H]2C=C[C@@H](CO)O2)c(=O)[nH]c1=O` [STAVUDINE], the Concentration in the data set filed under Mus musculus [1] is listed as 2.6 ug (g of wet tissue)-1; in the data set listed under Mus musculus [3], 1.2 ug (g of wet tissue)-1; in the data set listed under Mus musculus [5], 2.7 ug (g of wet tissue)-1; in the data set listed under Mus musculus [7], 2.5 ug (g of wet tissue)-1; in the data set listed under Mus musculus [8], 2.3 ug (g of wet tissue)-1.
Consider `C[n+]1cccc(C(=O)[O-])c1` [TRIGONELLINE], for which the Concentration in the data set filed under Mus musculus [1] is 2.4 ug (g of wet tissue)-1; in the data set listed under Mus musculus [3], 0.9 ug (g of wet tissue)-1; in the data set listed under Mus musculus [5], 2.2 ug (g of wet tissue)-1; in the data set filed under Mus musculus [7], 2.1 ug (g of wet tissue)-1; in the data set listed under Mus musculus [8], 1.9 ug (g of wet tissue)-1.
Turning to `Cc1cn(C2C=CC(COC(=O)C3=CN(C)C=CC3)O2)c(=O)[nH]c1=O` (stereo not drawn), the K in [11] came out at 0.00055 s⁻¹; in the data set filed under Mus musculus [12], 0.0000885 s⁻¹; in the data set filed under Mus musculus [13] it was 0.000092 s⁻¹; in the data set filed under Homo sapiens, 0.0000354 s⁻¹. The half-life – broadly, the time in which the quantity being followed falls by half – came to 2.08 h in data set [14], 0.35 h in [15], 5.42 h in [16] and 2.17 h in data set [17].
